Results as given in ChEMBL document CHEMBL1148340 (J Med Chem, 2004).
pEC50, pIC50: −log10 of the molar value.

What was measured:
[1] = target: T1, Human immunodeficiency virus type 1 reverse transcriptase (Human immunodeficiency virus 1, UniProt Q72547); experiment: Inhibitory concentration against wild type HIV-1/138Lys reverse transcriptase (RT) using [3H]dGTP as a radioligand
Method in brief: (§1)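 Recombinant HIV-1 RT (IIIB-derived) or Glu138Lys mutant. Buffer: 50 mM Tris-HCl pH 7.8, 5 mM DTT, 150 mM KCl, 5 mM MgCl₂, 500 μM EDTA, 0.06% Triton X-100, with BSA. Incubated 37 °C, 30 min, then TCA/pyrophosphate precipitation on ice.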

MT4 [2] = experiment: Effective concentration required to inhibit HIV-2 induced cytopathicity in human MT-4 cell lines; type: functional, cell-based
Method in brief: (§2)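 MT-4 cells at 3 × 10⁵/mL were infected with HIV-1 or HIV-2 at ~100 CCID₅₀ per mL and mixed 1:1 with compound dilutions. After 5 days, HIV-induced cytopathicity was recorded by trypan blue dye exclusion. EC₅₀ is the concentration that reduced virus-induced loss of cell viability by 50%.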

CCRF-CEM [3] = experiment: Effective concentration required to inhibit HIV-2 induced cytopathicity in human CEM cell lines; type: functional, cell-based
Method in brief: (§3)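 CEM cells at 4 × 10⁵/mL were infected with HIV-1 or HIV-2 at ~100 CCID₅₀ per mL. The cells were mixed 1:1 with serial compound dilutions. Giant cell formation was scored microscopically after 4 days. EC₅₀ is the concentration that inhibited virus-induced cytopathicity by 50%.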

MT4 [4] = experiment: Cytostatic concentration required to reduce MT-4 cell viability in mock-infected cell cultures; type: functional; conditions: Homo sapiens
Method in brief: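 Mock-infected MT-4 cells at 3 × 10⁵/mL were exposed to compound dilutions. Viable cells were counted by trypan blue exclusion. CC₅₀ is the concentration that reduced the number of viable cells by 50%.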

[5] = target: T1, Human immunodeficiency virus type 1 reverse transcriptase; experiment: Inhibitory concentration against wild type HIV-1 reverse transcriptase (RT) using poly rC.dG as the template or primer; method in brief: as §1
[6] = tested on: Human immunodeficiency virus 1; experiment: Anti-HIV activity against wild type HIV-1(LAI) strain in P4/R5 cells; conditions: Human immunodeficiency virus 1, P4/R5
CCRF-CEM [7] = experiment: Effective concentration required to inhibit HIV-1E138K induced cytopathicity in human CEM cell lines
[8] = Partition coefficient (logP); type: physicochemical; conditions: octanol/water
[9] = tested on: Human immunodeficiency virus 1; experiment: Anti-HIV activity against PFA-resistant mutant HIV-1W88G strain in P4/R5 cells; type: functional, organism-based; conditions: Human immunodeficiency virus 1, P4/R5
Method in brief: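 HeLa-derived P4/R5 reporter cells (stable Tat-activated β-galactosidase under HIV LTR), 5×10^4 cells/mL, infected with HIV-1 LAI or W88G at MOI 0.05 TCID₅₀/mL. Drug added in 2- or 3-fold dilutions, in triplicate. At 48 h, lysis buffer and luminescent substrate added and β-galactosidase read by luminometer. EC₅₀ given as mean ± SD of five independent experiments (three in one case).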

CCRF-CEM [10] = experiment: Effective concentration required to inhibit HIV-1 induced cytopathicity in human CEM cell lines; type: functional, cell-based; method in brief: as §3
MT4 [11] = experiment: Effective concentration required to inhibit HIV-1 induced cytopathicity in human MT-4 cell lines; type: functional, cell-based; method in brief: as §2
CCRF-CEM [12] = experiment: Cytostatic concentration required to inhibit proliferation of CEM cells; type: functional; conditions: Homo sapiens
Method in brief: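 CEM cells were cultured with serial compound dilutions alongside the antiviral assay. CC₅₀ is the concentration that inhibited cell proliferation by 50%.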

Structure (SMILES) | pIC50 [1] | pEC50 (MT4 [2]) | pEC50 (CCRF-CEM [3]) | CC50 (MT4 [4]) [µM] | pIC50 [5] | pEC50 [6] | pEC50 (CCRF-CEM [7]) | logP [8] | pEC50 [9] | pEC50 (CCRF-CEM [10]) | pEC50 (MT4 [11]) | CC50 (CCRF-CEM [12]) [µM]
Cc1cn([C@@H]2O[C@H](CO[Si](C)(C)C(C)(C)C)[C@@]3(OS(=O)(=O)C=C3N)[C@H]2O[Si](C)(C)C(C)(C)C)c(=O)n(CCCO)c1=O | < 4.00 | < 5.70 | < 5.00 | 3.86 | 5.09 | 7.37 | < 5.70 | 2.26 | 7.57 | – | – | –
O=C(O)P(=O)(O)O [FOSCARNET] | – | 3.85 | 3.98 | 230 | – | 4.36 | 4.06 | -0.56 | < 3.52 | 3.92 | 3.88 | –
COC(=O)P(=O)(OC)OCCCn1c(=O)c(C)cn([C@@H]2O[C@H](CO[Si](C)(C)C(C)(C)C)[C@@]3(OS(=O)(=O)C=C3N)[C@H]2O[Si](C)(C)C(C)(C)C)c1=O (some centres not stated) | < 3.30 | < 5.00 | < 4.30 | 18.4 | 4.96 | – | < 5.00 | 7.12 | – | 7.10 | 6.55 | 20.9
Cc1cn([C@@H]2O[C@H](CO[Si](C)(C)C(C)(C)C)[C@@]3(OS(=O)(=O)C=C3N)[C@H]2O[Si](C)(C)C(C)(C)C)c(=O)n(CCCOP(=O)(O)C(=O)OCc2ccccc2)c1=O | 3.51 | < 4.30 | < 4.30 | 84 | 5.42 | – | 4.70 | 5.02 | – | 5.52 | 5.90 | 138
Cc1cn([C@@H]2O[C@H](CO[Si](C)(C)C(C)(C)C)[C@@]3(OS(=O)(=O)C=C3N)[C@H]2O[Si](C)(C)C(C)(C)C)c(=O)n(CCCOP(=O)(O)C(=O)O)c1=O | 3.36 | < 4.30 | < 4.30 | 111 | 5.43 | 6.52 | ≤ 4.30 | 0.63 | 6.80 | 6.33 | 6.09 | 178
Cc1cn([C@@H]2O[C@H](CO[Si](C)(C)C(C)(C)C)[C@@]3(OS(=O)(=O)C=C3N)[C@H]2O[Si](C)(C)C(C)(C)C)c(=O)n(C)c1=O | < 4.00 | – | – | – | 5.51 | – | – | – | – | – | – | –
CCOC(=O)P(=O)(O)OCCCn1c(=O)c(C)cn([C@@H]2O[C@H](CO[Si](C)(C)C(C)(C)C)[C@@]3(OS(=O)(=O)C=C3N)[C@H]2O[Si](C)(C)C(C)(C)C)c1=O | 3.53 | < 4.30 | < 4.30 | 84.3 | 5.20 | – | 4.60 | 4.01 | – | 5.67 | 5.37 | 135
COC(=O)P(=O)(O)OCCCn1c(=O)c(C)cn([C@@H]2O[C@H](CO[Si](C)(C)C(C)(C)C)[C@@]3(OS(=O)(=O)C=C3N)[C@H]2O[Si](C)(C)C(C)(C)C)c1=O | 3.40 | < 4.30 | < 4.30 | 55.5 | 5.33 | – | < 4.30 | 4.01 | – | 5.35 | 4.70 | 146
